Laboratory results from PubChem BioAssay.
Records with an inconclusive call do not appear.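 Rule for the calls, unless noted: active = inhibition over a set limit, the all-compound mean plus 3 SD, in both replicate runs; inconclusive = over that limit in just one replicate run; inactive = at or under that limit in both runs.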

How the values were obtained:
[1] = S. cerevisiae growth inhibition in permissive medium (OD615), pilot counter-assay for S. cerevisiae lifespan shortening project, permissive growth control (AID 705;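 active = growth inhibition above 25% in both replicates, a cutoff set 3 SD above the mean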); details: OD615, 24 h, at 10 µM, hits give high values
Procedure, shortened: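 Material: engineered DeaD yeast; compound dosing: one dose 10 µM, DMSO 0.25% final; measure: yeast growth inhibition indicated by reduced 24 h OD615; detection: OD615 turbidity read; incubation: cells pre-grown 4 h, then 24 h compound exposure, 30 °C humidified; medium: permissive synthetic complete medium with raffinose and galactose carbon sources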

[2] = S. cerevisiae growth inhibition in restrictive medium, OD615, pilot screen, restrictive growth control, yeast lifespan reduction project (AID 706;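 active = growth inhibition above a set limit, 3 SD over mean compound inhibition, in both replicates, cut at about 43% in these data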;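 note: modified DeaD lifespan yeast strain shifted to restrictive glucose medium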); details: OD615, 48 h, at 10 µM, hits give high values
Procedure, shortened: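 material = engineered S. cerevisiae DeaD strain | medium = glucose-based CSMM-D restrictive medium | times = 4 h pre-incubation, 48 h exposure at 30 °C | technique = OD615 absorbance reading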

[3] = doxorubicin toxicity protection in MRP-1 cells – H69AR cells, CellTiter-Glo, duplicate, MRP-1 activator project, pilot screen (AID 807;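 active = viability increase at or above a cutoff of the median across tested compounds plus 3 SD, cut at about 8.5% in these data, passing the limit was not always enough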;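 note: compound pretreatment 18-22 h then 72 h combined with doxorubicin; 0% = doxorubicin alone and 100% = vehicle without doxorubicin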); details: H69AR viability with doxorubicin, CellTiter-Glo luminescence; at 10 µM; hits give high values
[4] = viability of HCT116 without oncogenic beta-catenin – human colon tumor cells, pilot screen (AID 823;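 active = cell viability at or below a set limit in both duplicate runs, the limit being the all-compound median minus 4 SD, cut at about 23% in these data, passing the limit was not always enough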;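 note: 0% = wells killed by 20 µM Hyamine and 100% = untreated DMSO cell wells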); details: HCT116 beta-catenin knockout viability, CellTiter-Glo, 60 h; at 10 µM; hits give low values
[5] = viability of PTEN-null HCT116 cells – cell-based, HCT116 clonal line, CellTiter-Glo, pilot screen (AID 824;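 active = viability at or below 27.92% in each of two runs, the all-compound median minus 4 SD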;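 note: 0% = 20 µM Hyamine control and 100% = vehicle cell control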); details: HCT116 PTEN-deleted viability, 60 h, at 10 µM, hits give low values
[6] = RAM pathway blockade in budding yeast – dse1pr::URA3 reporter, 5-FOA selection, pilot screen (AID 869);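 note: 0% = DMSO wells with no growth and 100% = 10 µM 1-NA-PP1 with full growth; RAM network block rescues cells from 5-FOA so hits raise OD615 growth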; details: S. cerevisiae dse1pr::URA3 5-FOA growth, OD615, 2 d; at 10 µM; hits give high values; strain carries analog-sensitive mutant Cbk1 kinase
[7] = RAM signaling pathway blockade in yeast – S. cerevisiae, Pdr1DBD-CYC8 efflux-inhibited sensitized strain, primary screen (AID 1298;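 active = RAM network inhibition above 8.4% in each of two replicates, 3 SD over the compound average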;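 note: 0% = DMSO untreated cells without growth and 100% = 10 µM 1-NA-PP1 full growth; higher means more yeast growth rescued from 5-FOA killing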); details: S. cerevisiae cbk1-as DSE1-URA3 strain, 5-FOA growth OD615, 2 d; at 50 µM; hits give high values

Cc1nc2sc(C(c3ccc(Cl)cc3)N3CCN(CCO)CC3)c(O)n2n1 (stereo not drawn)
inactive: growth inhibition [1] 7.67% | growth inhibition [2] 4.92% | viability increase [3] -2.42% | viability [4] 97% | viability [5] 90.2% | inhibition [6] 1.82% | RAM network inhibition [7] 1.58%

Cc1cc(Nc2c(C)cccc2C)n2nc(C)nc2n1
inactive: growth inhibition [1] -4.35% | growth inhibition [2] 7.11% | viability increase [3] -0.85% | viability [4] 104% | viability [5] 111% | inhibition [6] 2.33% | RAM network inhibition [7] 0.16%

Cn1c(NC(=O)c2ccc(F)c(F)c2)cc(=O)n(C)c1=O
inactive: growth inhibition [1] -2.93% | growth inhibition [2] -3.23% | viability increase [3] -1.64% | viability [4] 95.7% | viability [5] 93.4% | inhibition [6] 0.925% | RAM network inhibition [7] 0.81%

CCCCNC(=O)Nc1ccc(Br)cn1
inactive: growth inhibition [1] -8.62% | growth inhibition [2] 4.73% | viability increase [3] -1.6% | viability [4] 97.6% | viability [5] 96% | inhibition [6] 0.485% | RAM network inhibition [7] 6.6%

C=C(C)Cn1c(SCC(=O)O)nc2c1c(=O)[nH]c(=O)n2C
inactive: growth inhibition [1] -15.9% | growth inhibition [2] -14% | viability increase [3] 1.02% | viability [4] 96.7% | viability [5] 98.8% | inhibition [6] 0.63% | RAM network inhibition [7] 3.24%

CCOC(=O)CCSCC(=O)Nc1nnc(C)s1
inactive: growth inhibition [1] -1.14% | growth inhibition [2] -0.57% | viability increase [3] 0.86% | viability [4] 113% | viability [5] 100% | inhibition [6] 0.55% | RAM network inhibition [7] 3.07%

COc1ccc(Cl)cc1N1C(=O)C2CCCN2C1c1ccccc1F (stereo not drawn)
inactive: growth inhibition [1] 2.31% | growth inhibition [2] -4.76% | viability increase [3] -3.84% | viability [4] 93% | viability [5] 95.1% | inhibition [6] 1.41% | RAM network inhibition [7] 1.3%

Cn1c(Cn2c(=O)sc3ccccc32)nnc1SCC(=O)Nc1ccc(Cl)cc1
inactive: growth inhibition [1] -9.07% | growth inhibition [2] -17.2% | viability increase [3] -3.25% | viability [4] 98.6% | viability [5] 89% | inhibition [6] 3.06% | RAM network inhibition [7] 5.32%

O=C(c1ccco1)N1CCN(C(=O)c2oc(=O)c3ccccc3c2-c2ccccc2)CC1
inactive: growth inhibition [1] -6.24% | growth inhibition [2] -4.58% | viability increase [3] -1.47% | viability [4] 105% | viability [5] 98.5% | inhibition [6] 0.68% | RAM network inhibition [7] 3.83%

O=C(Nc1nnc(-c2ccccc2)o1)c1nc2ccccc2s1
inactive: growth inhibition [1] -9.03% | growth inhibition [2] 10.3% | viability increase [3] -3.96% | viability [4] 93.8% | viability [5] 88.8% | inhibition [6] 1.39% | RAM network inhibition [7] 0.11%

CCCOCCOC(=O)C1=C(C)NC(=O)NC1c1cc(Cl)c(O)c(OC)c1 (stereo not drawn)
inactive: growth inhibition [1] -3.46% | growth inhibition [2] -0.16% | viability increase [3] -0.57% | viability [4] 102% | viability [5] 94.6% | inhibition [6] 0.265% | RAM network inhibition [7] -1.04%

Cc1noc(C(=O)NCc2cccnc2)c1Cl
inactive: growth inhibition [1] -7.93% | growth inhibition [2] -8.18% | viability increase [3] 1.31% | viability [4] 110% | viability [5] 101% | inhibition [6] 0.865% | RAM network inhibition [7] 5.93%

COc1ccc(-c2nc3n(n2)C(c2ccccc2Cl)C(C(N)=O)=C(C)N3)cc1 (stereo not drawn)
inactive: growth inhibition [1] -14.2% | growth inhibition [2] 0.71% | viability increase [3] -0.48% | viability [4] 96.9% | viability [5] 96.2% | inhibition [6] 1.66% | RAM network inhibition [7] -1.36%

CCc1nc(C)cn1S(=O)(=O)c1ccc(Cl)c(Cl)c1Cl
inactive: growth inhibition [1] -6.5% | growth inhibition [2] -13.9% | viability increase [3] -0.17% | viability [4] 99.3% | viability [5] 98.7% | inhibition [6] 0.805% | RAM network inhibition [7] 7.3%

COc1cc2[nH]c(=O)n(CCCCCC(=O)NCCCN3CCC(C)CC3)c(=O)c2cc1OC
inactive: growth inhibition [1] -13.8% | growth inhibition [2] -6.3% | viability increase [3] -0.8% | viability [4] 93.8% | viability [5] 101% | inhibition [6] 1.68% | RAM network inhibition [7] 2.66%

CCCCN1C(=O)/C(=C2\SC(N3CCCCC3)=NC2=O)c2ccccc21
inactive: growth inhibition [1] -4.39% | growth inhibition [2] 14.6% | viability increase [3] -2.31% | viability [4] 48.4% | viability [5] 45.8% | inhibition [6] 1.53% | RAM network inhibition [7] 3.38%

COc1ccc(CCNC(=O)CN(c2ccccc2OC)S(C)(=O)=O)cc1OC
inactive: growth inhibition [1] -2.94% | growth inhibition [2] 9.29% | viability increase [3] -1.9% | viability [4] 106% | viability [5] 96.8% | inhibition [6] 1.04% | RAM network inhibition [7] 1.38%

CCNC(=O)Cc1ccc(NS(=O)(=O)c2ccc(F)cc2)cc1
inactive: growth inhibition [1] -7.1% | growth inhibition [2] 13.8% | viability increase [3] -2.21% | viability [4] 100% | viability [5] 94.6% | inhibition [6] 0.34% | RAM network inhibition [7] 2.36%

CN(Cc1ccccc1)c1nc2c(c(=O)n(C)c(=O)n2C)n1CCSc1ncccn1
inactive: growth inhibition [1] -11.7% | growth inhibition [2] -3.17% | viability increase [3] -2.71% | viability [4] 93.8% | viability [5] 87.1% | inhibition [6] 1.42% | RAM network inhibition [7] 3.63%

CC(C)c1nc2cc3ccccc3cc2[nH]1
inactive: growth inhibition [1] -5.02% | growth inhibition [2] -20.5% | viability increase [3] -3.6% | viability [4] 73.5% | viability [5] 81.8% | inhibition [6] 0.18% | RAM network inhibition [7] 7.45%

CC1(C)CC(=O)C2=C(C1)Nc1ccccc1NC2c1nc2ccccc2[nH]1 (stereo not drawn)
inactive: growth inhibition [1] -10.1% | growth inhibition [2] 1.04% | viability increase [3] -3.97% | viability [4] 100% | viability [5] 95.7% | inhibition [6] 1.65% | RAM network inhibition [7] 1.45%

CCCS(=O)(=O)c1nc(S(=O)(=O)c2ccc(C)cc2)c(N2CCCC2)s1
inactive: growth inhibition [1] -0.655% | growth inhibition [2] 9.56% | viability increase [3] -2.03% | viability [4] 103% | viability [5] 96.3% | inhibition [6] 4.48% | RAM network inhibition [7] 10.2%

NC(=O)C1(N2CCCCC2)CCN(S(=O)(=O)c2cc(Cl)ccc2Cl)CC1
inactive: growth inhibition [1] 4.2% | growth inhibition [2] 3.53% | viability increase [3] 0.74% | viability [4] 98.7% | viability [5] 91.1% | inhibition [6] 1.56% | RAM network inhibition [7] 6.42%

COC(=O)c1ccc(NC(=O)Cn2nc(SC)n(N)c2=S)cc1
inactive: growth inhibition [1] -11.2% | growth inhibition [2] -14.1% | viability increase [3] -0.99% | viability [4] 98% | viability [5] 99.3% | inhibition [6] 1.85% | RAM network inhibition [7] 7.07%
